STAT3 inh: STAT3 signaling inhibition. 190,000 compounds, 0.89% hits. inhibition, % at 5.5 µM. U3A cells, IL-6 STAT3-luciferase reporter, luminescence; host cell line lacks STAT1;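 active = inhibition above the mean inhibition across all screened compounds plus 3 SD, cut at about 44% in these data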
STAT3 act-1: activators of IL-6 induced STAT3 signaling; U3A cells, IL-6 STAT3-luciferase reporter, luminescence; 100% = signal with IL-6 EC80 alone; activation (% of control), % at 5.6 µM; 190,000 compounds, 0.91% hits;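 active = activation above the screen-wide mean of compound activation plus 3 SD, cut at about 130% in these data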
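Test system: human U3A cells carrying STAT3-luciferase construct; control set: IL-6-only wells as 100% reference; timing: compound pre-incubation 1 h before IL-6, then 6 h stimulation at 37 °C; also added: IL-6 stimulus at 33 ng/mL final; evaluation: % activation versus median of IL-6-stimulated wells; detection: reporter luminescence signal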
STAT1 inh-1: reduces IFN-gamma driven STAT1 reporter signal | AID 920 | inhibition, % at 5.5 µM | NIH 3T3 STAT1-luciferase reporter, luminescence | 200,000 compounds, 0.35% hits;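 active = inhibition above a set limit, the mean inhibition across all tested compounds plus 3 SD, cut at about 34% in these data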
STAT1 act-1: STAT1 signaling activation | activation (% of control), % at 5.5 µM | 200,000 compounds, 2.6% hits | NIH 3T3 STAT1-luciferase reporter, IFN-gamma, luminescence; 100% = IFN-gamma alone, no compound | AID 932;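 active = activation above the screen-wide mean activation plus 3 SD, cut at about 130% in these data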
STAT3 act-2: confirmation of STAT3 signaling activators | 1,200 compounds, 64% hits | shares compounds with STAT3 act-1 | potentiation (% of control), % at 5.7 µM | U3A STAT3-luciferase reporter, IL-6 potentiation, luminescence; U3A cells lack STAT1; 100 means same as IL-6 alone;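 active = percent activation of the STAT3 luciferase reporter above a set limit taken from the earlier primary screen, cut at about 130% in these data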
NFkB act STAT3ct: activates NF-kappaB, counter-screen to STAT3 activators. shares compounds with STAT3 act-1. human cells, NF-kappaB reporter activation. activation (% of control), % at 5.7 µM. 1,200 compounds, 11% hits; in the data active = activation above about 120%;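 also: reporter induced by TNF-alpha stimulation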
STAT1 act-2: counter-screen for STAT3 activators: STAT1 activation; shares compounds with STAT3 act-1; activation (% of control), % at 5.7 µM; 1,200 compounds, 13% hits; NIH 3T3 STAT1-luciferase reporter, IFN-gamma, luminescence;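 active = activation above the solvent-only control well mean plus 3 SD, set per screening run, cut at about 120% in these data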
STAT1 inh-2: confirmation of STAT1 signaling inhibitors. 200 compounds, 55% hits. shares compounds with STAT1 inh-1. NIH 3T3 STAT1-luciferase reporter, IFN-gamma, luminescence. inhibition, % at 5.5 µM;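 active = triplicate mean inhibition exceeding the hit cutoff computed for the primary STAT1 screen, cut at about 35% in these data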
NFkB inh: counter-screen for STAT1 inhibitors: NF-kappaB inhibition. shares compounds with STAT1 inh-1. HEK293T NF-kB luciferase reporter, TNF-alpha induced, luminescence. inhibition, % at 5.7 µM. 200 compounds, 30% hits. AID 1303;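 active = inhibition above the mean of solvent-only control wells plus 3 SD of those wells, cut at about 15% in these data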
STAT3 inh 2: STAT3 inhibition in STAT1 inhibitor counter-screen; shares compounds with STAT1 inh-1; U3A cells, IL-6 STAT3 luciferase reporter, luminescence; cells lacking STAT1; inhibition, % at 5.7 µM; 200 compounds, 20% hits; AID 1310;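 active = inhibition above the mean of solvent-only control wells plus 3 SD, set per campaign, cut at about 25% in these data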
STAT1 act conf: confirmation of STAT1 signaling activators | NIH 3T3 STAT1-luciferase reporter, IFN-gamma potentiation, luminescence; 100% = IFN-gamma EC80 alone, no compound | 1,200 compounds, 97% hits | activation (% of control), % at 5.7 µM | shares compounds with STAT1 act-1;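 active = activation above a set limit carried over from the earlier primary STAT1 screen, cut at about 140% in these data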
NFkB act STAT1ct: counter-screen for STAT1 activators: NF-kappaB activation; shares compounds with STAT1 act-1; HEK293T NF-kB luciferase reporter, TNF-alpha stimulated, luminescence; 100% = TNF-alpha with vehicle only; activation (% of control), % at 5.7 µM; 1,200 compounds, 43% hits;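 active = activation above the mean of solvent-only control wells plus 3 SD, set per campaign, cut at about 130% in these data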;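 also: TNF-alpha given at a submaximal dose yielding about 80% of full reporter signal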
STAT3 act 2: activates human STAT3, counter-screen to STAT1 activators; activation (% of control), % at 5.7 µM; U3A cells STAT3-luciferase reporter, IL-6, luminescence; cells lack STAT1; 100 = IL-6 alone, no compound effect; AID 1316; 1,200 compounds, 46% hits; shares compounds with STAT1 act-1;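 active = activation above the solvent-only control well mean plus 3 SD, set per plate batch, cut at about 110% in these data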;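 also: higher means more STAT3 reporter activation so hits are non-selective activators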
Each line names hits and unclear results; the compound was inactive in the other large screens (follow-up assays come after a bar, where shown). An excerpt weighted towards active compounds, which were near 4.3% of everything screened.

CCCC/C(=N\O)c1c[nH]c2ccccc12	STAT3 act-1 141 | STAT3 act-2 155 | NFkB act STAT3ct inactive | STAT1 act-2 inactive
Cc1ccc(-c2nc(N(C)C3CCN(C)CC3)c3ccccc3n2)cc1	STAT3 act-1 172 | STAT3 act-2 155 | NFkB act STAT3ct inactive | STAT1 act-2 inactive
CC(=Nc1c(C)n(C)n(-c2ccccc2)c1=O)c1c(O)n(Cc2ccccc2)c(=O)[nH]c1=O	STAT3 act-1 156 | STAT3 act-2 inactive | NFkB act STAT3ct inactive | STAT1 act-2 inactive
COc1ccc(NC2=NC(C)(C)CS2)cc1	none
CC1(C)CC(=O)C(C=NCCN2CCN(C(=O)Cc3ccc(F)cc3)CC2)=C(O)C1	STAT1 inh-1 34 | STAT1 inh-2 inactive | NFkB inh inactive | STAT3 inh 2 inactive
CCn1c(=O)cc(SCC(=O)N2CCC3(CC2)OCCO3)c2ccccc21	none
CC1(C)CN=C(NCc2ccccc2Cl)S1	none
CCCCn1c(=O)c(C(=O)Nc2ccccc2S(N)(=O)=O)c(O)c2ccccc21	none
COc1ccc2c(c1)CC1(CN2C)C(=O)NC(=O)N(c2ccc(C)cc2)C1=O (stereo not given)	none
CSc1ccc(C(=O)C2CCCN(Cc3cc4ccccc4[nH]3)C2)cc1 (stereo not given)	STAT3 act-1 141 | STAT3 act-2 149 | NFkB act STAT3ct inactive | STAT1 act-2 inactive
Cn1cccc1/C=C1\C(=O)NC(=O)N(Cc2ccco2)C1=O	STAT3 act-1 146 | STAT3 act-2 inactive | NFkB act STAT3ct inactive | STAT1 act-2 inactive
CCCCN1C(=O)NC(=O)C2(Cc3c(nc4ccccn4c3=O)N3CCc4ccccc4C32)C1=O (stereo not given)	STAT3 act-1 142 | STAT3 act-2 143 | NFkB act STAT3ct inactive | STAT1 act-2 inactive
CC(=O)Nc1ccccc1C(=O)OCc1cccc(F)c1	STAT1 act-1 184 | STAT1 act conf 182 | NFkB act STAT1ct inactive | STAT3 act 2 inactive
CN1C(=O)/C(=C/c2ccc(N3CCCCCC3)o2)C(=O)NC1=S	STAT1 act-1 166 | STAT1 act conf 213 | NFkB act STAT1ct 148 | STAT3 act 2 126
O=C1CN(C(=O)COC(=O)Cc2ccccc2)c2ccccc2N1	none
C=CC[N+]1(C)C2CCC1CC(O)C2 (stereo not given)	none
CCOC(=O)COc1ccc2c(c1)c(C(C)=O)c(C)n2Cc1ccccc1	none
CCCCn1c(=O)c(C(=O)Nc2ccccc2)c(O)c2ccccc21	STAT3 act-1 154 | STAT3 act-2 161 | NFkB act STAT3ct inactive | STAT1 act-2 inactive
Cc1nn(Cc2ccccc2)c(C)c1C(=O)OCC(=O)Nc1ccccc1SCC#N	STAT3 act-1 138 | STAT3 act-2 inactive | NFkB act STAT3ct inactive | STAT1 act-2 inactive
c1ccc2c(CCNC3CCCCC3)c[nH]c2c1	none
O=P(NC(c1ccccc1)c1ccccc1)(Oc1ccccc1)Oc1ccccc1	none
c1ccc(-c2[nH]c[n+](CC3CO3)c2-c2ccccc2)cc1 (stereo not given)	none
CCc1ccc(-c2nn(Cc3ccccc3)cc2C=O)cc1	STAT1 act-1 170 | STAT1 act conf 158 | NFkB act STAT1ct inactive | STAT3 act 2 121
COc1ccc(/C=C2/C(=O)NC(=O)N(Cc3ccco3)C2=O)cc1	none
C=CCN(CC=C)Cc1c[nH]c2ccccc12	STAT3 act-1 147 | STAT3 act-2 134 | NFkB act STAT3ct inactive | STAT1 act-2 inactive
COC(=O)OCC12CCC(O1)C1(C)C(=O)OCC21 (stereo not given)	none
c1ccc2[nH]c(CCNC3CCCCC3)nc2c1	STAT3 act-1 137 | STAT3 act-2 inactive | NFkB act STAT3ct inactive | STAT1 act-2 inactive
O/N=C/c1c[nH]c2ccccc12	none
O=C(Nc1ccc(OC(=O)N2CCCCC2)cc1)N1CCOCC1	STAT1 inh-1 36 | STAT1 inh-2 inactive | NFkB inh inactive | STAT3 inh 2 inactive
COc1ccc2c(c1)CC1(CN2C)C(=O)NC(=O)N(c2ccc(F)cc2)C1=O (stereo not given)	STAT3 act-1 150 | STAT3 act-2 134 | NFkB act STAT3ct inactive | STAT1 act-2 inactive
O=C(Nc1ccc(OC(=O)N2CCCC2)cc1)N1CCOCC1	none
O=C(O)c1cn(Cc2ccccc2)nc1-c1ccccc1	none
